# Bioassay records from PubChem BioAssay.
# Rows were chosen to be rich in hits. Some 3.1% of all compounds tested hit in one or more screens of this group.
# HIV Env fusion – blocks HIV Env-driven cell-cell fusion | inhibition, % at 12.3 µM | 360,000 compounds, 1.1% hits | HeLa-JRFL Env/CEM21 cell fusion, luciferase;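 active means mean replicate inhibition score of at least 50 and every replicate individually at or above 50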;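 further: 0% = plate neutral controls and 100% = maraviroc near 300 nM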
# Ecoli rRNA inh – inhibits bacterial ribosomal RNA function over humanized ribosomes; E. coli WT GFP vs humanized-ribosome RFP mutants, fluorescence, 24 h; active compounds read low; DMSO median 0, no signal -100; AID 720706; GFP signal change (wild-type ribosome), % (test concentration not listed); 350,000 compounds, 1.6% hits;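 active means significant combined selectivity score with lowered wild-type GFP, culture density cut under 30%, mutant RFP and density less affected; inactive means any of these conditions unmet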
# F508del corr – CFTR F508del correction in bronchial cells; AID 720511; CFBE cells, YFP halide quenching; stimulated with forskolin plus potentiator P3; % fluorescence drop versus neutral controls; activity (quench increase), % at 7.58 µM; 350,000 compounds, 0.36% hits;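 active means mean added fluorescence quench of at least 8% versus neutral control, with both replicates also reaching 8%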;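 further: cells transiently co-express mutant CFTR-F508del with the halide-sensitive YFP; corrector assay measuring rescue of mutant channel to the surface after 24 h compound exposure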
# Cneo AK release – causes C. neoformans cell lysis; AID 651654; adenylate kinase release luminescence, 4 h; normalised: neutral wells 0, clomiphene wells 100; lysis activity, % at 15 µM; 360,000 compounds, 0.2% hits;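 active means mean lysis activity across replicates of at least 80%, whatever share of replicates individually reach that level; inactive means mean lysis activity below 80%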
#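 Test system: log-phase Cryptococcus neoformans yeast cells. Input: 5 × 10^6 yeast cells/mL. Medium: fresh YPD growth medium. Doses: single dose. Incubation: static 4 h at 37 °C with compound, 1 h detection. Measured by: luminescent adenylate kinase detection reagent. Read-out: signal increase indicating cell lysis. Benchmarks: Clomiphene.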
# miR122 inh – inhibitors of miR-122 in Huh7 cells. Huh7 miR-122 Renilla luciferase sensor, 48 h; neutral wells = 0, positive control = 100. 340,000 compounds, 0.3% hits. activation (reporter increase), % at 12.5 µM;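 active means mean replicate activation score at least 90 and every replicate individually at or above 90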;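 further: higher luciferase means less miR-122 activity so hits act as miR-122 inhibitors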
# GSIS activator – GLuc luminescence reporter in INS-1E cells, primary screen for activators of glucose-dependent secretion of insulin. 370,000 compounds, 0.61% hits. INS-1E GLuc reporter insulin secretion, 2-3 h. activation, % at 16.6 µM. AID 743287;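 active means lowest replicate activation of at least 40%, so every replicate reaches that level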;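 further: 0% = median of neutral control wells and 100% = median of IBMX positive control wells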
# An asterisk follows results filed as active; / = no result given; [ ] = dose if it differs, or a comment.
SMILES,HIV Env fusion,Ecoli rRNA inh,F508del corr,Cneo AK release,miR122 inh,GSIS activator
C[C@@H]1CN([C@@H](C)CO)C(=O)c2cc(NC(=O)C3CC3)ccc2O[C@H]1CN(C)CC1CCCCC1,0.3[16.7 µM],2.9,0.0,100.0*,26.8[16.7 µM],-0.5
O=C(NCC(c1ccco1)N1CCCCC1)c1ccc(NS(=O)(=O)c2ccc(F)cc2)cc1 (stereo not given),/,-20.3*,-1.1,4.7,-1.7,-15.4
C[C@]12CC[C@@H]3c4ccc(O)cc4CC[C@H]3[C@@H]1CCC2=O,-31.2,-7.1,3.1,28.2,2.6,/
COc1ccc(CN(C)C[C@H]2OCCCC[C@H](C)Oc3ccc(N(C)C)cc3C(=O)N([C@H](C)CO)C[C@@H]2C)cc1,-7.5[16.7 µM],1.1,6.1,7.2,3.6[16.7 µM],2.4
CCCNC(=O)N1C[C@@H](O)COC[C@@H]2O[C@@H](CC(=O)N[C@@H]3CCN(Cc4ccccc4)C3)CC[C@H]21,3.6[16.7 µM],3.7,-5.3,2.0,1.1[16.7 µM],-1.6
O=C(COc1ccc(Cl)cc1Cl)N/N=C/CCc1ccccc1,/,/,/,2.3,2.7,/
COc1cc2c(cc1OC)C(c1cccs1)N(C(=O)c1cccnc1)CC2 (stereo not given),-13.2,-10.6,9.9*,-0.4,14.3,22.0
C[C@@H]1CN([C@H](C)CO)C(=O)c2cccc(NC(=O)c3ccncc3)c2O[C@@H]1CN(C)CC1CC1,1.6[16.7 µM],4.6,-1.2,3.1,-3.9[16.7 µM],-9.5
O=C(NCCOc1ccccc1)c1cc([N+](=O)[O-])ccc1N1CCOCC1,2.3,-7.1,11.6*,1.0,39.1,3.5
O=S1(=O)c2ccc(Br)cc2N2CCC[C@@H]2CN1Cc1ccc(Cl)cc1,23.2,1.8,0.4,2.0,7.0,1.9
O=C(O)c1cc([N+](=O)[O-])ccc1NCCc1ccccc1,7.6,-42.1*,-0.1,/,/,-13.1
O=C(NCCc1ccccc1)[C@H]1[C@H](CO)[C@H]2Cn3c(cccc3=O)[C@@H]1N2C(=O)C1CCC1,/,4.3,0.6,105.4*,11.2[16.7 µM],6.8
Cc1cccc(N2CCc3c2nc2ccc(Br)cc2c3N)c1,/,-49.3*,-0.5,7.8,7.6,-2.0
COc1ccccc1NC(=O)COc1cccnc1[N+](=O)[O-],/,5.6,0.0,-2.8,-7.3,26.4
CCCNC(=O)N1CC2(CCN(C(=O)C3CCOCC3)CC2)c2c([nH]c3cc(OC)ccc23)[C@@H]1CO,/,3.4,-0.1,/,/,11.0
Clc1ccc(-c2c[n+](Cc3ccc(Br)cc3)c3n2CCCCC3)cc1,13.7,-51.8*,4.5,/,/,-28.2
COc1ccc(OC(F)(F)F)cc1CC1(C)C(=O)Nc2ccc(S(=O)(=O)NC3CCCCC3)cc21 (stereo not given),88.0*,3.8,-1.9,-1.0,52.5,-2.0
O=C(C[C@H]1C[C@H]2c3cc(NC(=O)C4CCC4)ccc3O[C@H]2[C@@H](CO)O1)NCC(F)(F)F,56.5*[16.7 µM],0.8,-0.9,-7.4,2.7[16.7 µM],-1.2
Cc1cccc(NS(=O)(=O)c2c(C(=O)N3CCCC3)c(C)n(C)c2C)c1,-1.9,10.5,-1.9,4.2,23.5,44.5
CN(C)C(=O)c1cccc(-c2ccc([C@@H]3[C@H](CO)N4C(=O)CN(C(=O)C5CC5)C[C@@H]34)cc2)c1,/,5.2,0.6,/,/,11.5
C[C@@H]1CN([C@@H](C)CO)C(=O)Cc2cc(NC(=O)CCN3CCOCC3)ccc2O[C@@H]1CN(C)C(=O)Nc1ccc(F)cc1,11.6[16.7 µM],1.1,-0.4,4.8,2.5[16.7 µM],-3.9
Cc1c(C(=O)NCCSCc2c(F)cccc2Cl)cnn1-c1ccc(F)cc1,15.3,-35.7*,/,4.3,-1.3,-33.1
COc1cccc(S(=O)(=O)N(C)C[C@H]2Oc3cc(C#CCN(C)C)ccc3S(=O)(=O)N([C@@H](C)CO)C[C@H]2C)c1,-9.1[16.7 µM],0.0,0.6,-1.7,4.3[16.7 µM],-4.1
O=C(NC1CCCCC1)C(c1ccc2ncccc2c1)N(Cc1cccs1)C(=O)c1cccs1 (stereo not given),/,/,/,-0.1,7.3,-36.3
CCCN1C[C@H](C)[C@@H](OC)CN(C)C(=O)c2cc(NC(=O)c3cccc(F)c3)ccc2OC[C@H]1C,/,-1.6,1.4,116.9*,-1.8[16.7 µM],-1.1
SMILES,HIV Env fusion,Ecoli rRNA inh,F508del corr,Cneo AK release,miR122 inh,GSIS activator
O=c1cnc2ccccc2n1CC1CCCCC1,/,-7.9,8.6*,/,/,23.8
O=C(N/N=C/c1ccccc1O)c1cccc2ccccc12,2.6,-35.5*,1.5,-0.4,-20.0,-13.8
COCCN(Cc1cc2cc3c(cc2nc1Cl)OCO3)C(=O)Nc1ccc(F)cc1,/,-26.6*,1.5,0.0,0.1,-13.5
Cc1cn([C@@H](CCCCNC(=O)OC(C)(C)C)C(=O)NCCCCCCCCCCC(=O)N2CCN(C(=O)OC(C)(C)C)CC2)nn1,/,/,/,3.1,-5.3,/
COc1cccc(C(=O)/C=C/Nc2ccc(S(=O)(=O)Nc3nc(C)cc(C)n3)cc2)c1,7.6,-21.2*,/,/,/,/
O=C(Nc1ccc(OCC(F)(F)C(F)F)c(C(F)(F)F)c1)c1ccc(Cl)cc1,68.5*,/,/,-2.4,-5.1,/
Cc1nc2ccccn2c1C(=O)NNS(=O)(=O)c1ccc(C(C)(C)C)cc1,72.1*,/,/,/,/,-44.9
Nc1c(S(=O)(=O)c2cccs2)c2nc3ccccc3nc2n1CCc1ccccc1,81.4*,/,/,/,/,/
Cc1cc(NCCCn2ccnc2)n2nc(-c3ccc(Cl)cc3)cc2n1,-10.2,-27.8,3.7,/,/,13.8
COc1ccc(NC(=O)COC(=O)C2CCN(C(=O)c3ccc(Cl)cc3)CC2)c([N+](=O)[O-])c1,6.2,-7.0,6.5,2.1,-11.3,-20.0
C[C@H](CO)N1C[C@H](C)[C@H](CN(C)Cc2cccc(C(F)(F)F)c2)Oc2ncc(C#CCN(C)C)cc2C1=O,-53.5[16.7 µM],1.3,-1.4,-2.4,-7.3[16.7 µM],24.3
CN(C)NC(=S)Nc1ccc2nc(-c3ccccn3)c(-c3ccccn3)nc2c1,-26.4,/,/,-3.3,1.4,/
Cc1noc(C)c1NC(=O)N(C)C[C@H]1Oc2c(NC(=O)C3CCCCC3)cccc2C(=O)N([C@@H](C)CO)C[C@H]1C,/,-1.4,-4.6,-1.1,-9.8[16.7 µM],-1.2
COc1ccc([C@@H]2[C@@H]3C(=O)N(C(C)(C)C)C(=O)[C@@H]3[C@]3(Cc4ccc(Cl)cc4)C(=O)N(c4ccc(Br)cc4)C(=O)N23)cc1,49.3,5.5,6.0,2.7,-14.5,-0.4
Cc1ccc(N(C)S(=O)(=O)c2c[nH]c3ccc([N+](=O)[O-])cc23)cc1,3.3,-44.3,1.0,-0.1,110.1*,2.4
C[C@H]1CCCCO[C@H](CN(C)S(=O)(=O)c2ccc(F)cc2)[C@@H](C)CN([C@@H](C)CO)C(=O)c2cc(NC(=O)Cc3ccccc3)ccc2O1,-18.9[16.7 µM],-0.7,-6.7,-0.4,2.2[16.7 µM],-10.4
C[C@H]1CN([C@@H](C)CO)C(=O)c2cc(C3=CCCC3)cnc2O[C@H]1CN(C)C(=O)C1CCC1,-63.8[16.7 µM],3.0,-1.1,0.3,-4.1[16.7 µM],2.7
O=S(=O)(c1ccc(F)cc1)c1nc(-c2ccco2)oc1Nc1ccc(F)cc1,-126.3,/,/,/,/,-1.5
CCCCC(O)(CCCC)C(=O)NN(C(=O)OC)c1ccccc1,/,11.4,-0.6,3.0,143.6*,0.1
O=C(Nc1nc(-c2ccco2)c(-c2ccco2)s1)C1CCC1,/,10.8,1.2,1.5,1.4,-1.5
C[C@@H]1CN([C@@H](C)CO)C(=O)Cc2cc(NC(=O)Nc3cccc4ccccc34)ccc2O[C@@H]1CN(C)Cc1ccc(C(=O)Nc2ccccc2N)cc1,/,-5.0,-1.8,/,/,-35.8
CCC(=O)Nc1ccc2c(c1)C(=O)N(C)[C@H]1CC[C@H](CC(=O)Nc3ccc(C(C)C)cc3)O[C@@H]1CO2,-4.5[16.7 µM],-2.9,-0.5,-0.1,-25.0[16.7 µM],-2.1
